# Measured values from ChEMBL document CHEMBL5678799 (Biochem J, 2009).
# Tests used:
# [1] = target: Eukaryotic elongation factor 2 kinase (Homo sapiens) (UniProt O00418); assay: Inhibition of recombinant human N-terminal GST-tagged EF2K (2 to 725 residues) expressed in Escherichia coli assessed as remaining activity at 1 uM using RKKFGESKTKTKEFL as substrate incubated for 30 mins in presence of [gamma-33P]ATP by filter binding method relative to control
# How it was run: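 Kinase panel run robotically at 21 °C for 30 min, linear in time and enzyme. […] Compound tested at 1 or 10 µM. Activity given as percentage of incubations without compound, mean of triplicates ± S.D.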
# [2] = target: Serine/threonine-protein kinase pim-1 (Homo sapiens) (UniProt P11309); assay: Inhibition of recombinant human N-terminal His6-tagged PIM1 (2 to 313 residues) expressed in baculovirus infected Sf21 cells assessed as remaining activity at 1 uM using RSRHSSYPAGT as substrate incubated for 30 mins in presence of [gamma-33P]ATP by filter binding method relative to control
# How it was run: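 Incubations ran robotically for 30 min at room temperature (21 °C) under linear conditions. Results are percent activity remaining versus controls without compound, as the mean of triplicates ± S.D.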
# [3] = target: cAMP-dependent protein kinase catalytic subunit alpha (Homo sapiens) (UniProt P17612); assay: Inhibition of recombinant human N-terminal GST-tagged PKAalpha (2 to 351 residues) expressed in Escherichia coli assessed as remaining activity at 1 uM using Kemptide as substrate incubated for 30 mins in presence of [gamma-33P]ATP by filter binding method relative to control
# How it was run: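 Panel assays were run for 30 min at 21 °C, within the linear range for time and enzyme. […] Results are percent activity remaining relative to compound-free control, averaged from triplicate ± S.D.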
# [4] = target: Ribosomal protein S6 kinase alpha-1 (Homo sapiens) (UniProt Q15418); assay: Inhibition of recombinant human N-terminal His6-tagged RSK1 (1 to 735 residues) expressed in baculovirus infected Sf21 cells assessed as remaining activity at 1 uM using KKLNRTLSVA as substrate incubated for 30 mins in presence of [gamma-33P]ATP by filter binding assay relative to control
# [5] = target: Serine/threonine-protein kinase Chk1 (Homo sapiens) (UniProt O14757); assay: Inhibition of recombinant human N-terminal GST-tagged CHK1 (1 to 476 residues) expressed in baculovirus infected Sf21 cells assessed as remaining activity at 10 uM using CHKtide as substrate incubated for 30 mins in presence of [gamma-33P]ATP by filter binding method relative to control
# How it was run: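 Robotic radiometric panel assay, 30 min at room temperature (21 °C), with 10 mM magnesium acetate. […] Compound at 1 or 10 µM. Residual activity expressed relative to compound-free control; triplicate average ± S.D.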
# [6] = target: Glycogen synthase kinase-3 beta (Homo sapiens) (UniProt P49841); assay: Inhibition of recombinant human His6-tagged GSK3beta (2 to 420 residues) expressed in baculovirus infected Sf21 cells assessed as remaining activity at 10 uM using phospho-GS2 peptide as substrate incubated for 30 mins in presence of [gamma-33P]ATP by filter binding method relative to control
# How it was run: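 Radiometric kinase panel run robotically at 21 °C for 30 min, linear in time and enzyme. […] Activity expressed as percentage of control without inhibitor; triplicate determinations.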
# [7] = target: Serine/threonine-protein kinase PLK1 (Homo sapiens) (UniProt P53350); assay: Inhibition of recombinant human N-terminal His6-tagged PLK1 (1 to 603 residues) expressed in baculovirus infected Sf21 cells assessed as remaining activity at 10 uM using ISDELMDATFADQEAKKK as substrate incubated for 30 mins in presence of [gamma-33P]ATP by filter binding method relative to control
# How it was run: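 Radiometric panel assay run robotically at 21 °C for 30 min, linear in time and enzyme. […] Activity is expressed as percentage of the compound-omitted control, averaged from triplicates ± S.D.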
# [8] = target: Ribosomal protein S6 kinase alpha-1 (Homo sapiens) (UniProt Q15418); assay: Inhibition of recombinant human N-terminal His6-tagged RSK1 (1 to 735 residues) expressed in baculovirus infected Sf21 cells assessed as remaining activity at 10 uM using KKLNRTLSVA as substrate incubated for 30 mins in presence of [gamma-33P]ATP by filter binding assay relative to control
smiles,measurement,setting,value
COc1ccc(-c2ccc3c(N4CCOCC4)nc(N4C[C@@H](C)O[C@@H](C)C4)nc3n2)cc1CO [Ku-0063794],Activity,[1],88%
same,Activity,[2],89%
same,Activity,[3],115%
same,Activity,[4],100%
same,Activity,[5],86%
same,Activity,[6],91%
same,Activity,[7],94%
same,Activity,[8],86%
